Assay results from ChEMBL document CHEMBL4219251, “Synthesis and biological evaluation of 2,4-disubstituted phthalazinones as Aurora kinase inhibitors” (Bioorg Med Chem, 2018).
Calls of active or inactive are those of the source. The calls are words filed in the database; no cut-off is given here.

Tests used:
LoVo = assay: Antiproliferative activity against human LoVo cells after 72 hrs by MTT assay; assay type: functional, cell-based
Summary of the method: (§1)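 Cells kept in RPMI-1640 with 10% FBS at 37 °C, 5% CO2. Seeded at 5×10^3 cells/well and grown 24 h, then exposed 72 h at 37 °C to five concentrations (0.01, 0.1, 1, 10, 100 μM) in medium. MTT added for 4 h, formazan dissolved in DMSO, absorbance read at 490 nm. IC50 taken from a log plot of percent of control vs concentration; means ± SD of triplicate experiments.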

HeLa [1] = assay: Antiproliferative activity against human HeLa cells after 72 hrs by MTT assay; assay type: functional, cell-based; summary of the method: as §1
HepG2 = assay: Antiproliferative activity against human HepG2 cells after 72 hrs by MTT assay; assay type: functional, cell-based; summary of the method: as §1
HCT-116 = assay: Antiproliferative activity against human HCT116 cells after 72 hrs by MTT assay; assay type: functional, cell-based; summary of the method: as §1
A549 = assay: Antiproliferative activity against human A549 cells after 72 hrs by MTT assay; assay type: functional, cell-based; summary of the method: as §1
Aurora kinase A = molecular target: T1, Aurora kinase A (Homo sapiens, UniProt O14965); assay: Inhibition of Aurora A (unknown origin) using kemptide as substrate after 30 mins by kinase-Glo luminescence method
T1 sequence (O14965 whole entry): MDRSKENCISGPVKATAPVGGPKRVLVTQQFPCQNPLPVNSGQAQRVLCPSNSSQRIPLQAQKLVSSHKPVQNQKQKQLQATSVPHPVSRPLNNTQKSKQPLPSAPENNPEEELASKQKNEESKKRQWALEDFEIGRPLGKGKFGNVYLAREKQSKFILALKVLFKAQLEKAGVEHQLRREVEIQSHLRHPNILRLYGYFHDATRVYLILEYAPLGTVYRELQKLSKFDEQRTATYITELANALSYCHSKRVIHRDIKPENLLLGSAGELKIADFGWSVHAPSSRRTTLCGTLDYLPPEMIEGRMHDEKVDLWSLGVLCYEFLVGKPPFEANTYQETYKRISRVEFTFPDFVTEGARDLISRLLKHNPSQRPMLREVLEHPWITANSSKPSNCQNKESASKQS
Summary of the method: (§2)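 Luminescent kinase assay. Reaction buffer: 40 mM Tris pH 7.4, 10 mM MgCl2, 1 mM DTT, 0.1 mg/ml BSA, 10 μM ATP, 0.2 μg/ml kinase, 100 μM Kemptide. Compounds tested at 0.1, 1, 10, 100 and 1000 nM (diluted in PBS). Reactions ran 30 min at 37 °C, signal read by Kinase-Glo luminescence, IC50 fitted from the curves.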

Aurora kinase B [2] = molecular target: T2, Aurora kinase B (Homo sapiens, UniProt Q96GD4); assay: Inhibition of Aurora B (unknown origin) using kemptide as substrate after 30 mins by kinase-Glo luminescence method; summary of the method: as §2
T2 sequence (Q96GD4 whole entry): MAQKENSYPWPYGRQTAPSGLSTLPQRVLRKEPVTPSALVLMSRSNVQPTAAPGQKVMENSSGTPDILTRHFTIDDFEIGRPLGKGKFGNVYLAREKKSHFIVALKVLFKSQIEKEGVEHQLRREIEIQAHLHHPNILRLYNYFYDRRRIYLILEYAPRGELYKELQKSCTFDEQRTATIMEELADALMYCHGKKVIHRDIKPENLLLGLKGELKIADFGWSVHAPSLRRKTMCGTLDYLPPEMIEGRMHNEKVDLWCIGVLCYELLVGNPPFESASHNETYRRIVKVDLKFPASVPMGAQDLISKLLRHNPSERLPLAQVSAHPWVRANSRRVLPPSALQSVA

Aurora kinase B [3] = molecular target: T2, Aurora kinase B; assay: Inhibition of Aurora B phosphorylation at Thr232 residue in human HeLa cells at 5 uM after 6 hrs by Western blot method; assay type: cell-based
Summary of the method: (§3)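 HeLa cells treated 6 h at 0, 0.5, 2.5 or 5.0 μM. Lysates (20–30 μg) resolved on 12% SDS-PAGE and blotted to PVDF. Probed overnight at 4 °C with antibodies to phospho-AurA Thr288, phospho-AurB Thr232 and total AurA/AurB. β-actin used as loading control. Values are mean ± SD versus control.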

HeLa [4] = assay: Cell cycle arrest in human HeLa cells assessed as accumulation at S phase at 0.5 uM after 24 hrs by propidium iodide staining based FACS analysis (reference value: 24.72%); assay type: functional
Summary of the method: (§4)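 HeLa cells exposed 24 h to 0, 0.5, 2.0 or 5.0 μM. (1–5)×10^5 cells harvested, washed twice in PBS, fixed overnight or longer in 75% ice-cold ethanol, then washed three times in PBS. DNA stained 15 min in darkness with 1% Triton X-100, 0.01% RNase, 0.05% PI. Phase distribution measured by flow cytometry.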

HeLa [5] = assay: Cell cycle arrest in human HeLa cells assessed as accumulation at G1 phase at 0.5 uM after 24 hrs by propidium iodide staining based FACS analysis (reference value: 65.66%); assay type: functional; summary of the method: as §4
[6] = molecular target: T3, Aurora kinase A (Homo sapiens) (UniProt O14965); assay: Inhibition of Aurora A phosphorylation at Thr288 residue in human HeLa cells at 5 uM after 6 hrs by Western blot method; assay type: cell-based; summary of the method: as §3
T3 sequence (whole entry): T1 sequence (O14965 whole entry)

HeLa [7] = assay: Downregulation of Cdc2 protein level in human HeLa cells after 24 hrs by Western blot method; assay type: functional, cell-based
Summary of the method: (§5)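 HeLa cells treated 24 h at 0, 0.5, 2.0 or 5.0 μM, or with VX-680 at 5.0 μM. Lysed in Tris-HCl pH 7.5/NP-40/SDS buffer with protease inhibitors, 20–30 μg protein run on 12% SDS-PAGE, transferred to PVDF, probed overnight at 4 °C with anti-cyclinB1 and anti-cdc2. β-actin served as loading control. Values are mean ± SD.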

HeLa [8] = assay: Cell cycle arrest in human HeLa cells assessed as accumulation at S phase at 2 uM after 24 hrs by propidium iodide staining based FACS analysis (reference value: 24.72%); assay type: functional; summary of the method: as §4
HeLa [9] = assay: Cell cycle arrest in human HeLa cells assessed as accumulation at G1 phase at 2 uM after 24 hrs by propidium iodide staining based FACS analysis (reference value: 65.66%); assay type: functional; summary of the method: as §4
[10] = molecular target: T3, Aurora kinase A (Homo sapiens); assay: Inhibition of Aurora A phosphorylation at Thr288 residue in human HeLa cells after 6 hrs by Western blot method; assay type: cell-based; summary of the method: as §3
HeLa [11] = assay: Cell cycle arrest in human HeLa cells assessed as accumulation at G2/M phase at 0.5 uM after 24 hrs by propidium iodide staining based FACS analysis (reference value: 9.63%); assay type: functional; summary of the method: as §4
HeLa [12] = assay: Cell cycle arrest in human HeLa cells assessed as accumulation at S phase at 5 uM after 24 hrs by propidium iodide staining based FACS analysis (reference value: 24.72%); assay type: functional
HeLa [13] = assay: Downregulation of Cyclin-B1 protein level in human HeLa cells after 24 hrs by Western blot method; assay type: functional, cell-based; summary of the method: as §5
HeLa [14] = assay: Cell cycle arrest in human HeLa cells assessed as accumulation at G2/M phase at 2 uM after 24 hrs by propidium iodide staining based FACS analysis (reference value: 9.63%); assay type: functional; summary of the method: as §4
Aurora kinase B [15] = molecular target: T2, Aurora kinase B; assay: Inhibition of Aurora B phosphorylation at Thr232 residue in human HeLa cells after 6 hrs by Western blot method; assay type: cell-based; summary of the method: as §3
HeLa [16] = assay: Cell cycle arrest in human HeLa cells assessed as accumulation at G2/M phase after 24 hrs by propidium iodide staining based FACS analysis; assay type: functional; summary of the method: as §4
HeLa [17] = assay: Cell cycle arrest in human HeLa cells assessed as accumulation at G2/M phase at 5 uM after 24 hrs by propidium iodide staining based FACS analysis (reference value: 9.63%); assay type: functional
HeLa [18] = assay: Cell cycle arrest in human HeLa cells assessed as accumulation at G1 phase at 5 uM after 24 hrs by propidium iodide staining based FACS analysis (reference value: 65.66%); assay type: functional

| IC50 (LoVo; Homo sapiens, LoVo, 72 h) | IC50 (HeLa [1]; Homo sapiens, HeLa, 72 h) | IC50 (HepG2; Homo sapiens, HepG2, 72 h) | IC50 (HCT-116; Homo sapiens, HCT-116, 72 h) | IC50 (A549; Homo sapiens, A549, 72 h) | Structure (SMILES) | also measured |
| --- | --- | --- | --- | --- | --- | --- |
| 82.2 µM | > 100 µM | > 100 µM | > 100 µM | > 100 µM | Cc1noc(C)c1-c1nn(Cc2ccc(C(=O)NC3CCCCC3)cc2)c(=O)c2ccccc12 |  |
| 52.3 µM | > 100 µM | > 100 µM | > 100 µM | 73.3 µM | Cn1cc(-c2nn(Cc3ccc(C(=O)N4CCOCC4)cc3)c(=O)c3ccccc23)cn1 |  |
| > 100 µM | > 100 µM | 97.3 µM | > 100 µM | 86.2 µM | Cc1noc(C)c1-c1nn(Cc2ccc(C(=O)N3CCCCC3)cc2)c(=O)c2ccccc12 |  |
| 77.1 µM | 65.5 µM | 73.1 µM | 73.9 µM | 67.4 µM | Cn1cc(-c2nn(Cc3ccc(C(=O)N4CCCCC4)cc3)c(=O)c3ccccc23)cn1 |  |
| 54.5 µM | 23.2 µM | 40.4 µM | 48.2 µM | 64.3 µM | O=C(NC1CCCCC1)c1ccc(Cn2nc(Nc3ccc(C(=O)N4CCOCC4)cc3)c3ccccc3c2=O)cc1 |  |
| 5.3 µM | 3.2 µM | 8.3 µM | 5.4 µM | 6.8 µM | Cn1cc(Nc2nn(Cc3ccc(C(=O)NC4CCCCC4)cc3)c(=O)c3ccccc23)cn1 | IC50 (Aurora kinase A): 0.145 µM; IC50 (Aurora kinase B [2]): 0.132 µM |
| 23.7 µM | 16.7 µM | 84.3 µM | 14.3 µM | 32.3 µM | Cn1cc(-c2nn(Cc3ccc(C(=O)NC4CCCC4)cc3)c(=O)c3ccccc23)cn1 | IC50 (Aurora kinase A): 0.583 µM; IC50 (Aurora kinase B [2]): 0.265 µM |
| > 100 µM | > 100 µM | > 100 µM | > 100 µM | > 100 µM | Cc1noc(C)c1-c1nn(Cc2ccc(C(=O)NC3CC3)cc2)c(=O)c2ccccc12 |  |
| 83.3 µM | 28.5 µM | 47.3 µM | 69.5 µM | 54.3 µM | CN1CCC(NC(=O)c2ccc(Cn3nc(-c4cnn(C)c4)c4ccccc4c3=O)cc2)CC1 | IC50 (Aurora kinase A): 0.183 µM; IC50 (Aurora kinase B [2]): 0.105 µM |
| > 100 µM | > 100 µM | > 100 µM | 84.9 µM | > 100 µM | Cc1noc(C)c1-c1nn(Cc2ccc(C(=O)NC3CCN(C)CC3)cc2)c(=O)c2ccccc12 |  |
| 22.2 µM | 6.3 µM | 11.3 µM | 22.7 µM | 42.6 µM | Cc1cc(Nc2nn(Cc3ccccc3)c(=O)c3ccccc23)n[nH]1 |  |
| 79.5 µM | 87.3 µM | 82.4 µM | > 100 µM | > 100 µM | O=C(Nc1ccccc1Cl)c1ccc(Nc2nn(Cc3ccc(C(=O)NC4CCCCC4)cc3)c(=O)c3ccccc23)cc1 |  |
| 48.2 µM | 40 µM | > 100 µM | 20.1 µM | 51.2 µM | Cn1cc(-c2nn(Cc3ccc(C(=O)NC4CC4)cc3)c(=O)c3ccccc23)cn1 |  |
| 84.4 µM | > 100 µM | > 100 µM | > 100 µM | > 100 µM | Cc1noc(C)c1-c1nn(Cc2ccc(C(=O)N3CCOCC3)cc2)c(=O)c2ccccc12 |  |
|  |  |  |  |  | Cc1noc(C)c1-c1nn(Cc2ccc(C(=O)NC3CC(C)(C)N([O])C(C)(C)C3)cc2)c(=O)c2ccccc12 | IC50 (LoVo; lovo): 41.2 µM; IC50 (HeLa [1]; hela): 83.5 µM; IC50 (HepG2; hepg2): 85.1 µM; IC50 (HCT-116; hct-116): 36.8 µM; IC50 (A549; a549): 84.3 µM |
| 2.6 µM | 2.2 µM | 4.6 µM | 3.8 µM | 3.3 µM | Cn1cc(-c2nn(Cc3ccc(C(=O)NC4CCCCC4)cc3)c(=O)c3ccccc23)cn1 | inhibition (Aurora kinase B [3]): Active; Activity (HeLa [4]): 30.47%; Activity (HeLa [5]): 34.87%; inhibition [6]: Active; Activity (HeLa [7]): Dose-dependent effect; Activity (HeLa [8]): 12.83%; IC50 (Aurora kinase A): 0.118 µM; Activity (HeLa [9]): 5.98%; inhibition [10]: Dose-dependent effect; IC50 (Aurora kinase B [2]): 0.08 µM; Activity (HeLa [11]): 34.66%; Activity (HeLa [12]): 5.48%; Activity (HeLa [13]): Dose-dependent effect; Activity (HeLa [14]): 81.19%; inhibition (Aurora kinase B [15]): Dose-dependent effect; Activity (HeLa [16]): Dose-dependent effect; Activity (HeLa [17]): 87.17%; Activity (HeLa [18]): 7.34% |
| > 100 µM | > 100 µM | > 100 µM | > 100 µM | > 100 µM | Cc1noc(C)c1-c1nn(Cc2ccc(C(=O)NC3CCCC3)cc2)c(=O)c2ccccc12 |  |

| Structure (SMILES) | IC50 (LoVo; Homo sapiens, LoVo, 72 h) | IC50 (HeLa [1]; Homo sapiens, HeLa, 72 h) | IC50 (HepG2; Homo sapiens, HepG2, 72 h) | IC50 (HCT-116; Homo sapiens, HCT-116, 72 h) | IC50 (A549; Homo sapiens, A549, 72 h) | also measured |
| --- | --- | --- | --- | --- | --- | --- |
| Cn1cc(-c2nn(Cc3ccc(C(=O)NC4CC(C)(C)N([O])C(C)(C)C4)cc3)c(=O)c3ccccc23)cn1 | 50.1 µM | 27.7 µM | 27.4 µM | 50.5 µM | 37.3 µM | IC50 (Aurora kinase A): 0.168 µM; IC50 (Aurora kinase B [2]): 0.134 µM |
